# Screening data from PubChem BioAssay.
# RAM inhibit – inhibitors of the yeast RAM network, primary screen, dse1pr::URA3 reporter, 5-FOA selection; S. cerevisiae dse1pr::URA3 reporter, 5-FOA growth OD615, 2 d; analog-sensitive cbk1-as2 kinase mutant strain; hit rate 1.8% among 190,000; inhibition, % at 50 µM;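 active means inhibition above a set limit, 3 SD over mean compound inhibition, cut at about 8.4% in these data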;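 further: 0% = DMSO-only wells with no growth and 100% = 10 µM 1-NA-PP1 full growth; inhibition rescues growth on 5-FOA so higher OD means more RAM inhibition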
# Yeast growth inh – growth inhibitors of yeast BB579 in restrictive medium, primary screen, yeast lifespan-shortening project, S. cerevisiae | OD615, 48 h | inhibition, % at 10 µM | hit rate 0.51% among 140,000 | AID 804, 2007;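 active means inhibition above a set limit, 3 SD over the mean compound inhibition, cut at about 44% in these data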
#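 Assay system – yeast BB579 (DeaD) · Dosing – single compound dose of 10 µM, 0.25% DMSO final · Detection – OD615 turbidity measurement · Buffer or medium – CSMM-D restrictive synthetic medium containing dextrose (glucose) · Benchmarks – positive control amphotericin B 10 µg/mL · Incubation – 48 h exposure, 30 °C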
# Phagocytosis inh – inhibitors of macrophage phagocytosis, primary screen, imaging, J774A.1 cells, IgG beads. J774A.1 macrophage IgG-bead phagocytosis. inhibition, % at 5 µM. hit rate 0.07% among 110,000. AID 1029, 2008;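 active means inhibition above the mean of the plate negative controls plus 5 SD, cut at about 13% in these data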;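 further: phagocytic index as fraction of beads internalized from green versus red external bead signal; plate controls were DMSO negative control for no effect and cytochalasin-D positive control for full effect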
# Yeast life ext – compounds extending yeast replicative lifespan, primary screen, S. cerevisiae, OD615; S. cerevisiae growth with nicotinamide; deaD strain in restrictive glucose medium; inhibition of the nicotinamide effect, % at 10 µM; hit rate 0.68% among 130,000;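 active means inhibition above a set limit, placed 3 SD over the median of all compounds, cut at about 26% in these data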;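 further: 0% = nicotinamide-treated wells and 100% = cells grown without nicotinamide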
#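 Assay system: engineered S. cerevisiae DeaD replicative-lifespan strain, galactose-grown log-phase cells; Buffer or medium: CSMM-D glucose medium, restrictive; Probe or stimulus: nicotinamide 1.5 mM; Compound: single dose 10 µM compound, 0.25% DMSO; Schedule: 4 h preincubation then 48 h treatment at 30 °C; Technique: OD615 measurement.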
# * marks the source's active call; other numbers are inactive results; nt = not tested or not shown; + = active, no number. In the library only some 2.7% were active in any assay of this set; here they are far more common.
SMILES,RAM inhibit,Yeast growth inh,Phagocytosis inh,Yeast life ext
O=C(O)C(=O)/C(=C\c1cccc2ccccc12)c1ccc2ccccc2n1,2,-46,0,30*
O=C(CCc1nnc(CCCc2ccccc2)o1)NCC(F)(F)F,2,nt,nt,nt
O=C(CCCc1ccccc1)NCc1ccc(F)cc1,0,-18,-3,-1
COc1ccc2cc(C(C)c3nc4ccccc4c(=O)n3N)ccc2c1 (configuration not stated),6,-48,4,31*
O=S1(=O)C=C(Sc2nnc(-c3ccccc3)o2)c2ccccc21,3,36,2,43*
Cc1nn(Cc2n[nH]c(=S)n2Cc2ccccc2)c(C)c1Cl,2,-17,1,-24
O=S(=O)(NCCSc1ccc(Cl)cc1)c1ccc2c(c1)OCCO2,7,-10,0,6
COc1ccc(NC(=O)/C=C/c2cc(OC)c(OC)c(OC)c2)cn1,9.0*,nt,nt,nt
O=C(CNC(=O)c1cccc(F)c1)N/N=C/c1cc(Br)ccc1OCc1ccccc1,2,-59,-3,6
O=C(CS(=O)(=O)c1cn(Cc2cccc(F)c2)c2ccccc12)N1CCOCC1,9.3*,-12,-1,-5
Cc1c(NC(=O)C(C)N(c2ccccc2)S(C)(=O)=O)c(=O)n(-c2ccccc2)n1C (configuration not stated),1,nt,nt,nt
O=S(=O)(Nc1nc2ccccc2nc1Cl)c1ccccc1,0,-4,-13,30*
O=C(NCC(=O)N(c1cccnc1)C(C(=O)NC1CCCC1)c1cccs1)c1ccco1 (configuration not stated),1,nt,nt,nt
Cc1ccc(C(=O)Nc2ccc3cn[nH]c3c2)cc1S(=O)(=O)N1CCCCC1,0,0,-1,-7
NN(CCO)C(=S)Nc1ccc(Cl)cc1,3,nt,nt,nt
C=CCN(CC=C)c1nc2ccccc2nc1C(C#N)C(=O)OC(C)C (configuration not stated),1,-34,nt,36*
COC(=O)c1ccc(COC(=O)c2ccc(SC)cc2OC)cc1,7,-55,-2,-5
Cc1ccc2ncccc2c1NC(=S)NC(=O)c1ccccc1,2,nt,nt,nt
CC1=C(/C=N/Nc2ccc([N+](=O)[O-])cc2[N+](=O)[O-])C(C)(C)CCC1,5,-9,-10,-6
O=C(CCSc1nnc2scc(-c3ccccc3)n12)NCc1ccc2c(c1)OCO2,10*,-46,0,-1
CC(C)C(NC(=O)C(NC(=O)C1OC2OC(C)(C)OC2C2OC(C)(C)OC12)C(C)C)C(=O)O (configuration not stated),1,nt,nt,nt
CCN1CCN(C(=O)C(N)Cc2ccccc2)CC1 (configuration not stated),3,nt,nt,nt
O=C(c1cccc(S(=O)(=O)N2CCCC2)c1)c1nnc(-c2ccncc2)o1,1,-54,0,-10
C=CCn1c(SCc2ccccc2)nc2scc(-c3ccc(C)o3)c2c1=O,11*,-44,nt,6
CCN=C1S/C(=C\c2ccc(O)c(OCC)c2)C(=O)N1CC,2,-62,4,-1
SMILES,RAM inhibit,Yeast growth inh,Phagocytosis inh,Yeast life ext
CC(C)C(=O)NC(c1ccco1)c1ccc2cccnc2c1O (configuration not stated),3,-29,-1,-21
Cc1ccc(NC(=O)CCC(=O)OCC(=O)c2ccc(Oc3ccc([N+](=O)[O-])cc3)cc2)cc1C,11*,-11,-3,-3
COc1ccc(/C=N/NC(=O)c2nc(-c3ccccc3)cc(-c3ccccc3)n2)cc1OC,10*,-17,-2,-2
O=C(CN1CCCc2ccccc21)NCCc1ccc(Cl)cc1,0,nt,nt,nt
Cn1nc(C(=O)OCc2ccc(F)cc2)c2ccccc2c1=O,10*,nt,nt,nt
CSc1nc(-c2ccccc2)nn1S(=O)(=O)c1ccccc1,-1,-5,nt,nt
CC(C)NC(=S)N/N=C/c1sc(N2CCCCC2)nc1-c1cccs1,1,-21,-13,-5
O=C(NN1C(=O)c2ccccc2C1=O)C1C2CCCCC21 (configuration not stated),2,-18,-4,41*
Cc1cccc(N2C(=O)C(Oc3ccc(Cl)cc3Cl)C2C=O)c1C (configuration not stated),4,-27,-9,51*
COCc1cc(C)nc(SCC(=O)Oc2ccccc2)c1C#N,9.1*,nt,nt,nt
CC1=C(C(=O)OCc2ccccc2)C(c2ccccc2-c2ccccc2)NC(=O)N1CCCCCC(=O)O (configuration not stated),4,-60,nt,11
O=Cc1ccccc1OS(=O)(=O)c1ccccc1,-1,-24,-7,49*
O=C(OCC#CCSc1nc2ccccc2o1)c1cc2ccccc2o1,10*,-48,nt,nt
CN(CC(=O)Nc1ccc(N2CCOCC2)cc1)CC(=O)Nc1ccc(Cl)cc1[N+](=O)[O-],1,-14,-14,1
Cc1cc(Nc2ccc(O)cc2)n2c(nc3ccccc32)c1C#N,9.1*,nt,nt,nt
COc1ccc(-c2n[nH]c(C(F)(F)F)c2-c2cc3ccccc3o2)c(O)c1,-1,100*,4,-29
CCOC(=O)C1CCN(C(=O)Nc2ccc(Cl)cc2Cl)CC1,2,-34,-3,6
O=C(CCCCCN1C(=O)c2ccccc2C1=O)Oc1ccc2c3c(c(=O)oc2c1)CCC3,11*,-50,3,23
Cc1cc(C)nc(N/N=C/C2=C(N3CCOCC3)C(=C\c3ccc(Cl)cc3)/CC2)n1,1,52*,-10,-2
O=c1c(-c2nc3ccccc3s2)cccn1Cc1ccc(Cl)cc1,3,-13,nt,-10
CC(Oc1ccc(Cl)cc1Cl)c1nc(-c2ccc(NC(=O)c3ccccn3)cc2)no1 (configuration not stated),11*,-24,nt,nt
CCc1nc(SCC(=O)Nc2nnc(CC(C)C)s2)n[nH]1,1,nt,nt,nt
CCOC(=O)C(C)(C)N(Cc1ccccc1C)S(=O)(=O)c1ccc(Cl)c([N+](=O)[O-])c1,9.3*,-58,-3,14
Cc1ccc(SCc2ccc(C(=O)Nc3cc([N+](=O)[O-])ccc3C)cc2)cc1,10*,-19,-1,-8
COC(=O)c1ccccc1NC(=S)N(Cc1ccc2c(c1)OCO2)Cc1cc2ccc(OC)cc2[nH]c1=O,8,-45,-7,14
SMILES,RAM inhibit,Yeast growth inh,Phagocytosis inh,Yeast life ext
C=CCn1c(=O)c2c3c(sc2n2c(Nc4ccc(C(=O)OCC)cc4)nnc12)CCCC3,8.5*,-84,0,5
CC1=C(C(=O)OCc2ccccc2)C(c2ccc(-c3ccccc3)cc2)NC(=O)N1CCCCCC(=O)O (configuration not stated),11*,-40,nt,20
Cc1cc(/C=C2/NC(=O)N(Cc3ccccc3F)C2=O)c(C)n1C,1,-55,-1,27*
CCN(CC)S(=O)(=O)c1ccc(OC)c(NC(=O)C(Cc2ccccc2)N2C(=O)c3ccccc3C2=O)c1 (configuration not stated),6,-49,-5,-2
Cc1ccsc1C(=O)OCC(=O)N1CCc2ccccc2C1,0,nt,nt,nt
N#Cc1ccccc1NC(=O)CSc1nnc(-c2ccccc2O)n1-c1ccccc1,10*,-36,-1,-5
